# FAS TE block: FAS thioesterase domain inhibitors, primary screen, biochemical, fluorescence intensity, uHTS. AID 602261, 2012. inhibition, % at 15 µM. Fatty acid synthase (Homo sapiens), P49327. recombinant FAS-TE, OMFH fluorogenic substrate, fluorescence endpoint. 360,000 compounds, 0.67% hits;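 active = compounds whose normalised, plate-corrected inhibition of enzyme fluorescence in the single-dose primary screen is 50% or more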
# UCH37 inh: inhibitors of human UCH37 deubiquitinase, primary screen, biochemical, Ub-AMC cleavage, fluorescence. Ubiquitin carboxyl-terminal hydrolase isozyme L5 (Homo sapiens), Q9Y5K5. purified proteasome/UCH37. inhibition, % (concentration not given with the values). 330,000 compounds, 0.33% hits. AID 588478, 2011;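 active = mean inhibition over replicate wells above about 20%, limit read from the data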
#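 System: Proteasome-associated human UCH37 deubiquitinase; Input: 0.15 nM proteasome in added enzyme buffer; Also added: Ub-AMC substrate from 1 µM stock; Incubation: 30 min compound-proteasome preincubation then 25 min substrate reaction, room temperature; Detection: fluorescence, ex 355 nm, em 460 nm; Read-out: % inhibition of Ub-AMC cleavage fluorescence; Benchmarks: no-proteasome and no-compound wells.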
# Rtt109 Vps75: inhibitors of C. albicans Rtt109/Vps75 HAT, primary screen, biochemical, ThioGlo CoA-SH fluorescence, plate reader | inhibition, % at 34.9 µM | purified Rtt109/Vps75, 4 h | 330,000 compounds, 0.16% hits;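 active = inhibition of at least 50% in every replicate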
# Target sequence (Q5AAJ8 whole entry, looked up): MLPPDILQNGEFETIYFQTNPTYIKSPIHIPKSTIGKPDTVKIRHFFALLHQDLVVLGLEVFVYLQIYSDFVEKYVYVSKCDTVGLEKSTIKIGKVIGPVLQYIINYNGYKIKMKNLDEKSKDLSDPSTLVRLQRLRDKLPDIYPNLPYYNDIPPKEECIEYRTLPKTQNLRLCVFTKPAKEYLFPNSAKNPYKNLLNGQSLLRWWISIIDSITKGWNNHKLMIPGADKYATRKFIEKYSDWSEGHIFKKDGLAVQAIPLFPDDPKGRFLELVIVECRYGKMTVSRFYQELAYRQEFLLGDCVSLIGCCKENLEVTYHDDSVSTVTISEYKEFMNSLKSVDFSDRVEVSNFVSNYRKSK
# M18AAP inhibitor: PfM18AAP inhibitors, malaria aminopeptidase, primary screen, biochemical, QFRET, recombinant enzyme. M18 aspartyl aminopeptidase (Plasmodium falciparum 3D7). 290,000 compounds, 1.2% hits. inhibition, % at 7.35 µM. H-Glu-NHMec fluorogenic cleavage. AID 1822, 2009;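 active = inhibition above the campaign mean inhibition over all tested compounds plus 3 SD, cut at about 28% in these data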
# HDAC3 inhib: HDAC3 deacetylase inhibitors, primary screen, biochemical, fluorescence, cell-free homogeneous | recombinant HDAC3, fluorogenic peptide/trypsin coupled | 320,000 compounds, 0.15% hits | Histone deacetylase 3 (Homo sapiens), O15379 | inhibition, % at 8.3 µM; in the data active = inhibition above about 26%, passing the limit was not always enough
# ALR inh: inhibitors of human ALR sulfhydryl oxidase, primary screen, biochemical, H2O2 detection, HRP-luminol luminescence, single point | FAD-linked sulfhydryl oxidase ALR (Homo sapiens), P55789 | purified ALR, DTT oxidation | inhibition, % (test concentration not listed) | 290,000 compounds, 3.8% hits;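 active = mean replicate inhibition above about 79%, with every replicate also reaching it, limit read from the data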
# Target sequence (P55789 whole entry, looked up): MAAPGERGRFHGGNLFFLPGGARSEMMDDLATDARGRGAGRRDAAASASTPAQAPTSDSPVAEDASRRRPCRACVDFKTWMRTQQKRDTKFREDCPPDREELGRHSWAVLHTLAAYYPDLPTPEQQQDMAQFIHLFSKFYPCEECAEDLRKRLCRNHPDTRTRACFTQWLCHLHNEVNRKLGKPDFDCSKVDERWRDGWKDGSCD
# Numbers stand for hits; 0 = inactive; ? = inconclusive; - = not tested or not shown. An excerpt weighted towards active compounds, which were near 4.6% of everything screened.
SMILES,FAS TE block,UCH37 inh,Rtt109 Vps75,M18AAP inhibitor,HDAC3 inhib,ALR inh
C=C1CC(C(=O)N/N=C/c2ccc(O)cc2)C1,0,-,0,0,0,100
CCc1nc(SCC(=O)N2CCCC2)c2ccccc2n1,0,0,0,0,0,92
CCn1c(=S)sc2c(=O)n(CC(=O)Nc3ccccc3OC)c(C)nc21,0,0,0,0,0,0
CCN1CCN(CCCNC(=O)c2ccc3c(c2)N(Cc2ccccc2)CCS3)CC1,0,0,0,0,0,99
COc1cccc(NC(=O)CN(C2=NC3CS(=O)(=O)CC3S2)c2cccc(C)c2)c1 (centres undefined),0,0,0,0,0,98.4
Cc1cccn2cc(-c3cccc(S(=O)(=O)N4CC(C)OC(C)C4)c3)nc12 (centres undefined),0,0,0,0,0,97
C(=N\N1CCN(Cc2ccccc2)CC1)/c1ccc(-c2ccccc2)cc1,0,-,0,0,0,0
CN(C)/N=C/c1ccc(/C=N/NC(N)=S)o1,0,-,0,0,0,99
S=c1[nH]nc2n1CCCN2,0,0,0,0,0,95
Cc1cccc(NC(=O)NNS(=O)(=O)c2ccc(F)cc2)c1,0,0,0,0,0,-
S=c1[nH]nc(C2CCCCC2)n1N=Cc1ccccc1Br,-,0,-,-,-,-
CCCS(=O)(=O)N1CCCC(C(=O)NCCN(CC)c2ccccc2)C1 (centres undefined),0,0,0,0,0,99
O=C(NC(=S)NC1CCS(=O)(=O)C1)c1ccccc1 (centres undefined),0,0,0,0,0,0
CCOC(=O)C(=NNc1ccccc1[N+](=O)[O-])c1csc(N)n1,-,0,-,-,-,-
CC(=O)Nc1ccc(NC(=O)COC(=O)CCCc2c[nH]c3ccccc23)cc1,0,0,0,-,0,94
COc1ccccc1-c1cc(-c2ccc(O)cc2)nc(N)c1C#N,0,0,0,0,0,96.1
Cc1cccc(-c2nc(CSCC(=O)NCc3cccs3)c(C)o2)c1,0,0,0,0,0,98
S=C(NCc1ccco1)NCc1ccco1,0,0,0,-,-,-
Cc1cccc(CN(CC(=O)NN=Cc2cccs2)S(=O)(=O)c2ccc(Cl)cc2)c1,-,0,-,-,-,-
CC1CCN(c2nc3ccc(C(=O)O)cc3s2)CC1,0,0,0,0,0,0
C/C(C=NNC(=O)CN1CCN(Cc2ccccc2)CC1)=C\c1ccco1,-,0,-,-,-,-
O=C(C1CC1)N1CCN=C1SCc1ccccc1,0,0,0,0,0,0
COc1ccc(-c2cc(=O)c3c(O)c(OC)c(O)cc3o2)cc1,0,0,0,0,0,0
Cc1cc2c(=O)oc(-c3ccc(F)cc3)nc2s1,0,0,0,0,0,0
Cc1c(N2C(=O)/C(=C\c3ccccc3O)SC2=S)c(=O)n(-c2ccccc2)n1C,0,0,0,0,0,0
SMILES,FAS TE block,UCH37 inh,Rtt109 Vps75,M18AAP inhibitor,HDAC3 inhib,ALR inh
Cc1c(/C=N\NC(=O)c2ccc(F)cc2)cnn1C,0,-,0,0,0,99
CC(C)c1ccc(NC2CCCN(C(=O)c3ccccc3-c3ncc[nH]3)C2)cc1 (centres undefined),0,0,0,0,0,88
COC(=O)/C(=N/Nc1cccc(C)c1)N1CCCc2ccccc21,0,-,0,0,0,99
CCc1ccc(NC(=O)NNC(=O)c2ccc3ccccc3c2O)cc1,0,0,0,28.5,0,0
O=C(CCCNc1ccccc1)N/N=C/c1cccs1,0,-,0,0,0,98
COc1cc(CNc2ccc3[nH]c(=O)[nH]c3c2)ccc1OCc1ccc(F)cc1,0,0,0,0,0,89
CC(=NO)C(=O)NCC1CCNCC1,-,0,-,-,-,-
Cn1c(/C(C#N)=C/c2ccc(O)cc2)nc2ccccc21,0,0,0,0,0,99
CCOC(=O)C1=C(C)NC(=O)NC1c1ccc(N(CC)CC)cc1 (centres undefined),0,0,0,0,0,98
Cc1ccc(SCCC(=O)NCc2ccco2)cc1,0,0,0,0,0,0
O=C(CSc1nnc(CNC(=O)c2ccc(F)cc2)o1)Nc1nccs1,0,0,0,30,0,0
COc1ccc2c(c1)c(C(=O)CN1CCOCC1)c(C)n2C,0,0,0,0,0,0
Cc1cccn2cc(CNc3ccccc3)nc12,0,0,0,0,0,98
COc1ccccc1-n1cnc2c(c1=O)c1nc3ccccc3nc1n2-c1ccc(C)cc1,0,0,0,0,0,0
NC(=O)c1ccsc1NC(=O)c1nc(-c2ccccc2)n(-c2ccccc2)n1,0,0,0,0,0,86.3
COc1c(C=NNC(=O)[C@H]2C[C@@H]2c2ccccc2)c(CCN(C)C(C)=O)cc2c1OCO2,-,0,-,-,-,-
Cc1cccc(C(=O)Oc2ccc(C=NNC(=O)c3ccc(O)cc3)cc2)c1,-,0,-,-,-,-
CCc1nccn1CCC(=O)N1CCCC(Nc2ccc(F)cc2)C1 (centres undefined),0,0,0,0,0,99
N#C/C(=C/C=C/c1ccccc1)C(=O)Nc1ccccc1,0,0,0,0,0,0
O=c1nc2sc(=Cc3ccco3)c(=O)n2nc1Cc1ccccc1,-,0,-,-,-,-
Cc1cc(N=Nc2ccc(Cl)cc2)cc(CN2CCCC2)c1O,0,0,0,0,0,99
CC(C)c1ccc(NC2CCCN(C(=O)c3ccc(N4CCOCC4)cc3)C2)cc1 (centres undefined),0,0,0,0,0,98
COc1ccc(NC(=O)C(=O)NN=C(C)CC(=O)Nc2ccccn2)c(OC)c1,-,0,-,-,-,-
S=c1[nH]ncn1/N=C/c1ccc(N2CCOCC2)cc1,0,-,0,31,?,99
COc1ccccc1OCC(=O)N1CCCC(Nc2cccc(F)c2)C1 (centres undefined),0,0,0,0,0,0

# Compound activity (PubChem)
